These results are taken from ChEMBL document CHEMBL1811853, “Design and evaluation of 3-aminopyrazolopyridinone kinase inhibitors inspired by the natural product indirubin” (Bioorg Med Chem, 2011).

≈ marks a conversion by molar mass, not a printed value.

Data set [1] in a line: Aqueous solubility of the compound by HPLC analysis. The note with it: water. It is filed as physicochemical. The gist of the method: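 Solubility determined by HPLC measurement of the concentration in saturated aqueous solutions of the compounds.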
The target in data set [2] is T1, Serine/threonine-protein kinase D2 (Homo sapiens) (UniProt Q9BZL6).
T1 sequence (whole entry): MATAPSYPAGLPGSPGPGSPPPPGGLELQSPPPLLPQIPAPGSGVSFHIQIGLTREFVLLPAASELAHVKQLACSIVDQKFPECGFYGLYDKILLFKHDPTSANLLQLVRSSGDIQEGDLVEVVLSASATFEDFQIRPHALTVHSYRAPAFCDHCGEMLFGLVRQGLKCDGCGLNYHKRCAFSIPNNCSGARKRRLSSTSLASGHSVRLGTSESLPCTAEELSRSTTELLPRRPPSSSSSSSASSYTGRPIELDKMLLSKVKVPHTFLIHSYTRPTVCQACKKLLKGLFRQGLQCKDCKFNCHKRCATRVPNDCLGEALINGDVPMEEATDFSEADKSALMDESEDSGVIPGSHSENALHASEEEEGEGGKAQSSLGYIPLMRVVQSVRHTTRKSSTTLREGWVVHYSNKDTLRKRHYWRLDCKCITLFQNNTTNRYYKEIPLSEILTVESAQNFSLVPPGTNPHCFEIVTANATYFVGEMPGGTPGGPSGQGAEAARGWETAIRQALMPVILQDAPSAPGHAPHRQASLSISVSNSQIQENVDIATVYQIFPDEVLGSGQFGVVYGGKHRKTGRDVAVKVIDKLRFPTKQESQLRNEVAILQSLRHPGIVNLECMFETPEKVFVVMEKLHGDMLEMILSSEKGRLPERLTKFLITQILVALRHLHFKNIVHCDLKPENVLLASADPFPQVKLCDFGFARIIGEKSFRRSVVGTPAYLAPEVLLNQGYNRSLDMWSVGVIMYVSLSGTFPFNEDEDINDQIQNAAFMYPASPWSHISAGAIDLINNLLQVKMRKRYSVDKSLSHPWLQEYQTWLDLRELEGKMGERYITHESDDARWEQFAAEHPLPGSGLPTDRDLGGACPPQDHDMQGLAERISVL
The data set can be described thus: Inhibition of PKD2 at 30 uM by microfluidic mobility shift assay. A digest of the protocol: (§1)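 Single-concentration screen, singlicate, 30 uM final (diluted from 1 mM DMSO solutions), fluorescently tagged peptide substrate appropriate to each kinase, ATP at apparent Km for each protein. Phosphorylated and unphosphorylated peptides separated electrophoretically; conversion is the phosphorylated peak area over the sum of both peaks. No-inhibitor and no-ATP controls; H89 reference on each plate.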

For data set [3], the target named is T2, Tyrosine-protein kinase ABL1 (Homo sapiens, UniProt P00519). The data set can be described thus: Inhibition of ABL at 30 uM by microfluidic mobility shift assay. A digest of the protocol: as §1
T2 sequence (P00519 whole entry): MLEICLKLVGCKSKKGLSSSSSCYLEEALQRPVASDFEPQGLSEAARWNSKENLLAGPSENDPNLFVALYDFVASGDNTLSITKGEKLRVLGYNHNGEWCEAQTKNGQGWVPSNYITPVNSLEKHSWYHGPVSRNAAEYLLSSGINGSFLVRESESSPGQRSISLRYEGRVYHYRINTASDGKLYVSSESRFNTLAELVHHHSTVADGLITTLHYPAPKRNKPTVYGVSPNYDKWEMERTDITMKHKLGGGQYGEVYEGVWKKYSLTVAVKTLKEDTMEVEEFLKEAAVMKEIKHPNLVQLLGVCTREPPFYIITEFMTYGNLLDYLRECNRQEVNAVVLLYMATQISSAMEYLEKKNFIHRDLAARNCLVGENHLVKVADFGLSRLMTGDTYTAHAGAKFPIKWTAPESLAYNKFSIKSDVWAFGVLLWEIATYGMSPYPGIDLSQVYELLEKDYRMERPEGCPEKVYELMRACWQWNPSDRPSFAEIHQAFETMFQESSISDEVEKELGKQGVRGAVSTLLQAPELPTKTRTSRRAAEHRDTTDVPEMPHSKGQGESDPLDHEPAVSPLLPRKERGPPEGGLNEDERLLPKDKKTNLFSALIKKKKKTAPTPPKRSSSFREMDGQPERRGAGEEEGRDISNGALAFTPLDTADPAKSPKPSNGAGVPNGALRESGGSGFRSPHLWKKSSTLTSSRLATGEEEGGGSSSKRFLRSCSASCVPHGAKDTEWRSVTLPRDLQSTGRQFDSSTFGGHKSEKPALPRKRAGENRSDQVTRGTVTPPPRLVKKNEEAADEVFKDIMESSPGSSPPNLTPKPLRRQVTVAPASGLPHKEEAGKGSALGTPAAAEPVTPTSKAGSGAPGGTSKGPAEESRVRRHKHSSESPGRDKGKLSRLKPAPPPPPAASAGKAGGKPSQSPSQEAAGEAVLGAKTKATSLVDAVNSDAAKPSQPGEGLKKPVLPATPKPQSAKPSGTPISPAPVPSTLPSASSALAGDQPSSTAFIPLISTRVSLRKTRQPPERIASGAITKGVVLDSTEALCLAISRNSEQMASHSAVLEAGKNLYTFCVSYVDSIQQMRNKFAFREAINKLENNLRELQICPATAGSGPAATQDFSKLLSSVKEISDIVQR
Data set [4] concerns the target T3, Proto-oncogene tyrosine-protein kinase Src (Homo sapiens, UniProt P12931). Nature of the data set: Inhibition of SRC at 30 uM by microfluidic mobility shift assay. A digest of the protocol:
as §1

Data set [5] is described as follows: Inhibition of PKA at 30 uM by microfluidic mobility shift assay. The gist of the method:
as §1

For data set [6], the target named is Mitogen-activated protein kinase 14 (Homo sapiens, UniProt Q16539). The data set can be described thus: Inhibition of p38alpha at 30 uM by microfluidic mobility shift assay. A digest of the protocol:
as §1

Data set [7] deals with Ribosomal protein S6 kinase alpha-5 (Homo sapiens) (UniProt O75582). Nature of the data set: Inhibition of MSK1 at 30 uM by microfluidic mobility shift assay. A digest of the protocol: as §1
Ribosomal protein S6 kinase alpha-5 (Homo sapiens), sequence (O75582 whole entry, looked up): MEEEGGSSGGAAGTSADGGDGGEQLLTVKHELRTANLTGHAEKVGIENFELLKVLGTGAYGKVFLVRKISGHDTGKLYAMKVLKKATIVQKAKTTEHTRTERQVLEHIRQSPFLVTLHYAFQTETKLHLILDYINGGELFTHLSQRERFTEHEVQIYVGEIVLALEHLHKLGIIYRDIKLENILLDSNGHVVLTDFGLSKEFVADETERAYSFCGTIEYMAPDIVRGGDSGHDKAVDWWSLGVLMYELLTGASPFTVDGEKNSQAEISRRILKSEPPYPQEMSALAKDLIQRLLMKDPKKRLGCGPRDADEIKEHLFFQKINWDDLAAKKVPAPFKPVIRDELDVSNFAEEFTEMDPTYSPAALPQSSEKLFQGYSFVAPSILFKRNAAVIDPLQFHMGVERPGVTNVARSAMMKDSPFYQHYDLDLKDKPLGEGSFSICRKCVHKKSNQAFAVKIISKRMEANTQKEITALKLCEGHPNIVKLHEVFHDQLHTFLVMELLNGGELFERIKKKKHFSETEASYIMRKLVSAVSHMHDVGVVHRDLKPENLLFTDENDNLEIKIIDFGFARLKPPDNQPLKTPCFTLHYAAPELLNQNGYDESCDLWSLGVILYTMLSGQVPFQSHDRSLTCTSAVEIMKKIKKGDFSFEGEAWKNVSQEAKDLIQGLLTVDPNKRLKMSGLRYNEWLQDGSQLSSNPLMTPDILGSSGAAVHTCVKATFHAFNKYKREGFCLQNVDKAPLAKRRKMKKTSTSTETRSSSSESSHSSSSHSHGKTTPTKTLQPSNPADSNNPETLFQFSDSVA
Data set [8] concerns the target MAP kinase-activated protein kinase 2 (Homo sapiens, UniProt P49137). Nature of the data set: Inhibition of MAPKAPK2 by microfluidic mobility shift assay. A digest of the protocol: (§2)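 IC50 determined in the mobility shift format: a fluorescently tagged peptide substrate appropriate to each kinase, ATP at its apparent Km for each protein, and electrophoretic separation of phospho and unphosphorylated peptide. Percent conversion is the ratio of the phosphopeptide peak area to the total peak area. Controls were no inhibitor and no ATP.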

A further data set concerns the target Aurora kinase A (Homo sapiens, UniProt O14965). The data set can be described thus: Inhibition of AurA by microfluidic mobility shift assay. A digest of the protocol:
as §2

Data set [9] addresses Casein kinase I isoform delta (Homo sapiens, UniProt P48730). Nature of the data set: Inhibition of CK1delta by microfluidic mobility shift assay. A digest of the protocol: as §2
Data set [10] concerns the target Serine/threonine-protein kinase Chk1 (Homo sapiens, UniProt O14757). The data set can be described thus: Inhibition of CHK1 by microfluidic mobility shift assay. The gist of the method:
as §2

In data set [11] the target is T2, Tyrosine-protein kinase ABL1. The data set can be described thus: Inhibition of ABL by microfluidic mobility shift assay. The gist of the method: as §2
For data set [12], the target named is Tyrosine-protein kinase Fyn (Homo sapiens, UniProt P06241). The data set can be described thus: Inhibition of FYN by microfluidic mobility shift assay. The gist of the method:
as §2

Data set [13] addresses Tyrosine-protein kinase Lyn (Homo sapiens, UniProt P07948). Nature of the data set: Inhibition of LYN by microfluidic mobility shift assay. A digest of the protocol:
as §2

The target of data set [14] is Serine/threonine-protein kinase Chk2 (Homo sapiens, UniProt O96017). Nature of the data set: Inhibition of CHK2 by microfluidic mobility shift assay. The gist of the method: as §2
Serine/threonine-protein kinase Chk2, sequence (O96017 whole entry): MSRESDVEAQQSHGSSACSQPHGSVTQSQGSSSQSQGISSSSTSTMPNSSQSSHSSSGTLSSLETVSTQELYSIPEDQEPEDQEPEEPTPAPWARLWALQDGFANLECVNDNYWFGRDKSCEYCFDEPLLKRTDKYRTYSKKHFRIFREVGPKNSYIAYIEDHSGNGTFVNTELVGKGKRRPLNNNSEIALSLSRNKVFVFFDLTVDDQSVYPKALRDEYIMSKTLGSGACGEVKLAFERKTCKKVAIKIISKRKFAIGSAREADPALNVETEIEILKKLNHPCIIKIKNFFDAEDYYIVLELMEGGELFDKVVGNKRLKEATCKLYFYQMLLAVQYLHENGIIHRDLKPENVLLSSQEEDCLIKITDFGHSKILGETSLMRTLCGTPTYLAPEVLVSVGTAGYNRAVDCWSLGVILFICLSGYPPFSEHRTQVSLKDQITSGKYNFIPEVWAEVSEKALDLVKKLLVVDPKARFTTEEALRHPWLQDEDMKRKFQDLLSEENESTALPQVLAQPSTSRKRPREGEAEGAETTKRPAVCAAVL
Data set [15] concerns the target Tyrosine-protein kinase Lck (Homo sapiens, UniProt P06239). The data set can be described thus: Inhibition of LCK by microfluidic mobility shift assay. The gist of the method:
as §2

Data set [16] deals with T3, Proto-oncogene tyrosine-protein kinase Src. The data set can be described thus: Inhibition of SRC by microfluidic mobility shift assay. A digest of the protocol:
as §2

The nature of data set [17]: Inhibition of PKA by microfluidic mobility shift assay. A digest of the protocol: as §2
The subject of the next data set is MCF7. The data set can be described thus: Growth inhibition of human MCF7 cells. In kind it is functional.

Mitogen-activated protein kinase 14, sequence (Q16539 whole entry): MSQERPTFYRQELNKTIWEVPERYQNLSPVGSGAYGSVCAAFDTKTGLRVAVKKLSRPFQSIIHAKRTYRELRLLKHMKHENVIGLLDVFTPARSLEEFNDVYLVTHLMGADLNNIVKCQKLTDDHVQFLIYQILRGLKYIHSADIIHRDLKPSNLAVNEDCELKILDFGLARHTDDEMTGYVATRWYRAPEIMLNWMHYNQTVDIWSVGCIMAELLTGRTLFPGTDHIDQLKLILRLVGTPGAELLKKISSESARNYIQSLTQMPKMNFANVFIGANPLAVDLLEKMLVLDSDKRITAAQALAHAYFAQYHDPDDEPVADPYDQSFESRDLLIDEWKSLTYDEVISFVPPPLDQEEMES
T3 sequence (P12931 2-536 limits assumed): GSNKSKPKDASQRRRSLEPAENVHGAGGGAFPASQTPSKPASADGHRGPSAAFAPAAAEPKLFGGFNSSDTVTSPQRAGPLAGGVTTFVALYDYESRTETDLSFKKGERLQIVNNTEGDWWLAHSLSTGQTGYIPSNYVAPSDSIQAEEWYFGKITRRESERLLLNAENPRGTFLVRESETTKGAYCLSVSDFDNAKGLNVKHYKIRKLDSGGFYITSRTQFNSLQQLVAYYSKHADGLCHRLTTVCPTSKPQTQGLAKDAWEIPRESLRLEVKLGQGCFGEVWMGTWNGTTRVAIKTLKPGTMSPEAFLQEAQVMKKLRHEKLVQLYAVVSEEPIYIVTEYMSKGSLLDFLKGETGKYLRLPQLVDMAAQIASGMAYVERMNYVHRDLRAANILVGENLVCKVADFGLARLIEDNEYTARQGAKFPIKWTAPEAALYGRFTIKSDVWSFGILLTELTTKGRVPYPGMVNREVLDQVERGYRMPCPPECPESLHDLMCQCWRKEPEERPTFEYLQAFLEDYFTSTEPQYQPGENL
Casein kinase I isoform delta, sequence (P48730 whole entry, canonical isoform): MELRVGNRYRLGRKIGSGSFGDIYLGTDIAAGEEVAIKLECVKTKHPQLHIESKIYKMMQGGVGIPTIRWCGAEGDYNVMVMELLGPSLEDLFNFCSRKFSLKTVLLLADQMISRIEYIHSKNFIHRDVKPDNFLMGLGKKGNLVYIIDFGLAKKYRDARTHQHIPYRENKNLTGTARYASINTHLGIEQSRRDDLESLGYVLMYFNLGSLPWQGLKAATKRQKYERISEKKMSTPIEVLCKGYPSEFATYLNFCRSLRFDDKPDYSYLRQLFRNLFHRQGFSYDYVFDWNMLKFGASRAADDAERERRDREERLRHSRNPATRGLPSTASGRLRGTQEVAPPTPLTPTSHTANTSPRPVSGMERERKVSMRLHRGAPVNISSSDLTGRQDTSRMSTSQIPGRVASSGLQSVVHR
Tyrosine-protein kinase Lyn, sequence (P07948 whole entry): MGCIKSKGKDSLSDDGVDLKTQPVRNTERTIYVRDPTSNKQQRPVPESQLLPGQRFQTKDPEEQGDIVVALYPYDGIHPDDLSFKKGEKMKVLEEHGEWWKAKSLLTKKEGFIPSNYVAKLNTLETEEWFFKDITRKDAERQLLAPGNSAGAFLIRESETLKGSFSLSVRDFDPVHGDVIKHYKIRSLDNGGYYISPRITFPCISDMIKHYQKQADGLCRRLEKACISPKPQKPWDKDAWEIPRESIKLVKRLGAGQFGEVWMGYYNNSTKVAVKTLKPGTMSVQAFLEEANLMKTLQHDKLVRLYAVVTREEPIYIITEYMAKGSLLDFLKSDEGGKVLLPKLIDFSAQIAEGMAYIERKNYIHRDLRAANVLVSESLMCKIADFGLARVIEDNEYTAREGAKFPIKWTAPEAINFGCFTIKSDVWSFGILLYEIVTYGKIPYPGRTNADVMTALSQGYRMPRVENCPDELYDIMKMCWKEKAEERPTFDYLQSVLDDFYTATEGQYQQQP
Aurora kinase A, sequence (O14965 whole entry): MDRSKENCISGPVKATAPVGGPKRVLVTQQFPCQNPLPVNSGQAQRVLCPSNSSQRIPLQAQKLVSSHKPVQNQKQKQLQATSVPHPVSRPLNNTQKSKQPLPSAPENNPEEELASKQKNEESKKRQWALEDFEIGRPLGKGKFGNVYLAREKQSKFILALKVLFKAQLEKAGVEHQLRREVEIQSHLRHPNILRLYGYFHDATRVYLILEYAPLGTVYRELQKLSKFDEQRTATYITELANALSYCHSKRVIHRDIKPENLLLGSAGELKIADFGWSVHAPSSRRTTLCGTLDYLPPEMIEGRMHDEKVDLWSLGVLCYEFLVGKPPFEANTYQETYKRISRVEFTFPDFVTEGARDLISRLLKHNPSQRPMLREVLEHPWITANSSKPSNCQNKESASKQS

Consider `COC(=O)CCc1c(C)[nH]c(=O)c2c(N)nn(C)c12`, for which the concentration in solution in data set [1] (solubility) was 469 µg/mL (≈ 1770 µM). Further, the inhibition (in general, the change of the read-out against control, counted positive when it falls) in [2] is 5%; in [3], 11%; in data set [4], 13%; in data set [5], 3%; in data set [6] it was -1%; in data set [7], 7%.
In the case of `CN1CCN(c2ccc(-c3cc4c(c(N)nn4C)c(=O)[nH]3)cc2)CC1`, the concentration in solution in data set [1] (solubility) came to 55 µg/mL (≈ 163 µM). For the same compound, the inhibition in data set [2] amounted to 34%; in [3], 80%; in data set [4], 80%; in data set [5] it was 81%; in [6] it was 3%; in data set [7], 29%. In addition, the 50% inhibitory concentration (IC50) (in general, the point on the concentration scale where inhibition reaches its midpoint) in data set [8] was found to be 35 µM; on Aurora kinase A, 33 µM; in data set [9] it was 39 µM; in [10], 24 µM; in data set [11] it was 7.8 µM; in data set [12], 17 µM. Further, the concentration for half-maximal inhibition (IC50) in data set [13] is 14 µM; in data set [14], 34 µM; in [15] it was 18 µM; in [16] it was 7.7 µM; in data set [17] it was 5.2 µM.
Regarding `Cc1cc2[nH]nc(N)c2c(=O)[nH]1`, in data set [1], the concentration in solution (solubility) came to 1640 µg/mL (≈ 9960 µM). The inhibition is -1% in [2]; 12% in [3]; 14% in [4]; 57% in data set [5]; -7% in [6]; 56% in [7].
Turning to `Cn1nc(N)c2c(=O)[nH]c(-c3ccccc3)cc21`, in [1], the concentration in solution (solubility) came to 76 µg/mL (≈ 316 µM). In addition, the inhibition in data set [2] worked out at 14%; in data set [3] it was 26%; in data set [4] it was 32%; in data set [5], 7%; in data set [6], 7%; in data set [7], 9%.
As to `Nc1c2c(=O)[nH]c(-c3ccccn3)cc2nn1-c1ccccc1`, the inhibition was 15% in [2]; 95% in data set [3]; 98% in data set [4]; 0% in data set [5]; 32% in data set [6]; 4% in data set [7]. In the data set on MCF7, the concentration for 50% growth inhibition (GI50) (in general, the concentration that inhibits growth by half) was 0.21 µM.
Take `Cc1cc2c(c(N)nn2C)c(=O)[nH]1`: the solubility – broadly, the dissolved amount per volume that the medium holds – in [1] was 1220 µg/mL (≈ 6830 µM). Besides, the inhibition is 5% in data set [2]; 0% in data set [3]; 9% in [4]; -3% in data set [5]; 6% in data set [6]; 4% in [7].
Take `Cc1cc2[nH]nc(N)c2c(N2CCCCC2)n1`: the solubility in data set [1] is 794 µg/mL (≈ 3430 µM). Besides, the inhibition in [2] stood at 14%; in data set [3] it was 18%; in data set [4] it was 33%; in data set [5], 86%; in data set [6], 1%; in data set [7], 87%.
For the compound `Cc1cc2c(c(NC(=O)Nc3ccccc3)nn2C)c(=O)[nH]1`, the solubility in [1] was under 1 µg/mL. In addition, the inhibition was -4% in [2]; 15% in [3]; 17% in data set [4]; -6% in data set [5]; 7% in [6]; 0% in data set [7].
